According to paper PMC2195664 (The Journal of Experimental Medicine, 1999):
Where two headings read alike, the source gives them in different places. Ends that are not written are not given here. * marks the point of attachment. Biotin = O=C1N[C@H]2[C@H](CS[C@H]2CCCCC(=O)*)N1

Key:
[1] = test system: 3C3 mouse NK T cell hybridoma; experiment: Competition for α-GalCer presentation by plate-bound mCD1 to 3C3 hybridoma; type: cell-based; conditions: 1 μg/well mCD1 preincubated with 25 ng/well α-GalCer
[2] = test system: 3C3 mouse NK T cell hybridoma; type: cell-based; conditions: mCD1+ A20 cells pulsed with 100 ng/ml lipid; 16 h
[3] = test system: 3C3 mouse NK T cell hybridoma; experiment: Antigen presentation by plate-bound hCD1d to 3C3 hybridoma, IL-2 release ELISA; type: cell-based; conditions: 1 μg/well plate-bound hCD1d preincubated with 100 ng lipid
Summary of the method: (§1)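 Soluble CD1d–β2m heterodimers came from stably cotransfected Drosophila SC2 cells induced 3 d with 0.7 mM CuSO₄, purified on Ni-NTA then Mono Q. Plates were coated 2 h at 37°C with 1 µg/well protein premixed with lipid in PBS. Controls were protein with DMSO (0.25–1% final) or lipid alone. After five PBS washes, 5 × 10⁴ 3C3 cells/well were added; IL-2 was measured by ELISA after 16 h.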

[4] = test system: 3C3 mouse NK T cell hybridoma; experiment: Antigen presentation by plate-bound mCD1 to 3C3 hybridoma, IL-2 release ELISA; type: cell-based; conditions: 1 μg/well plate-bound mCD1 preincubated with 100 ng lipid
Summary of the method: as §1

[5] = molecular target: T1, mCD1 (Mus musculus, UniProt P11609); experiment: SPR; type: binding
[6] = Solubility in aqueous solution; type: physicochemical; conditions: must be dissolved in DMSO-containing solutions
[7] = test system: N38-2C12 NK T hybridoma; experiment: Stimulation of 2C12 hybridoma by plates coated with soluble CD1d, IL-2 release; type: cell-based, mouse; conditions: 50 ng/well α-GalCer
Summary of the method: (§2)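 Plates were coated 2 h at 37°C with 1 µg/well soluble mCD1 or hCD1d (insect-cell-derived), either alone or premixed in PBS with 50 ng/well α-GalCer. After five PBS washes, 5 × 10⁴ hybridoma cells/well were added. IL-2 was quantified after 16 h by sandwich ELISA against a recombinant IL-2 standard (detection limit 0.1 U/ml). Representative of five experiments.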

[8] = molecular target: T2, hCD1d (Homo sapiens, UniProt P15813); experiment: SPR; type: binding
[9] = test system: mCD1-restricted CTLs; conditions: cited from earlier work
[10] = test system: DN3A4-1.2 NK T hybridoma; experiment: Stimulation of 1.2 hybridoma by plates coated with soluble CD1d, IL-2 release; type: cell-based, mouse; conditions: 50 ng/well α-GalCer
Summary of the method: as §2

[11] = test system: Vα14+ mouse NK T cell hybridomas N38-2H4 and DN3A4-1.4; experiment: Recognition of antigen on immobilized mCD1 by Vβ7; type: cell-based; conditions: data not shown
[12] = test system: 3C3 mouse NK T cell hybridoma; experiment: Competition for α-GalCer presentation by plate-bound hCD1d; type: cell-based; conditions: data not shown
Summary of the method: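 Gangliosides dissolved in PBS were added to soluble insect-cell-derived hCD1d before α-GalCer. The mixture was coated onto plates 2 h at 37°C and washed five times in PBS. 3C3 hybridoma cells (5 × 10⁴/well) were cultured 16 h, and IL-2 was measured by ELISA.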

[13] = molecular target: T2, hCD1d; type: binding; conditions: competitor preincubated with protein in solution
[14] = molecular target: T1, mCD1; type: binding; conditions: competitor preincubated with protein in solution
[15] = molecular target: T1, mCD1; experiment: SPR competition: mCD1 binding to biotin-P99 chip; conditions: mCD1 1.8–2 μM
[16] = test system: NK T cells; conditions: cited from earlier work
[17] = molecular target: T3, soluble mCD1–mβ2m heterodimer (mouse, UniProt P11609 22-305; P01887 21-119); experiment: SPR
T3 sequence (looked up) 1: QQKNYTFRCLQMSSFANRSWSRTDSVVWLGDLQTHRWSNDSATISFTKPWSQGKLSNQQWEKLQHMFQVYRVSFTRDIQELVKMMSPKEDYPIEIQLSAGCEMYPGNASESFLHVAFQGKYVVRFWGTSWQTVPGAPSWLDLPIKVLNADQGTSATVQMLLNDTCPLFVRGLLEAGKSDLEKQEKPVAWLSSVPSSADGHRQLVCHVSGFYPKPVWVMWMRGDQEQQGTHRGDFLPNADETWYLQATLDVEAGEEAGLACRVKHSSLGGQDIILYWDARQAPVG
T3 sequence (looked up) 2: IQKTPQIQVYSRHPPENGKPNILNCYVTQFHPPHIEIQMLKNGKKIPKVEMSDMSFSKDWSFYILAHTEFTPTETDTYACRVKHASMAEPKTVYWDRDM

CC(=O)N[C@H]1[C@H](O[C@H]2[C@@H](O)[C@@H](CO)O[C@@H](O[C@@H]([C@H](O)[C@@H](O)C=O)[C@H](O)CO)[C@@H]2O)O[C@H](CO[C@]2(C(=O)O)C[C@H](O)[C@@H](NC(C)=O)[C@H]([C@H](O)[C@H](O)CO)O2)[C@@H](O)[C@@H]1O[C@@H]1O[C@H](CO)[C@H](O)[C@H](O[C@]2(C(=O)O)C[C@H](O)[C@@H](NC(C)=O)[C@H]([C@H](O)[C@H](O)CO)O2)[C@H]1O [disialyllacto-N-tetraose, α-Neu5Ac-[2→3]-β-Gal-[1→3]-(α-Neu5Ac-[2→6])-β-GlcNac-[1→3]-β-Gal-[1→4]-Glc]
inhibition of α-GalCer presentation [1]: did not inhibit
inhibition of α-GalCer presentation ([1]; listed as control hexasaccharide): has no effect

CCCCCCCCCCCCCCCCCCCCCCCCCC(=O)N[C@@H](CO[C@H]1O[C@H](CO)[C@H](O)[C@H](O)[C@H]1O)[C@H](O)[C@H](O)CCCCCCCCCCCCCC [α-GalCer, α-galactosyl ceramide]
presentation to 3C3 hybridoma (IL-2 release) [2]: can present
presentation to 3C3 hybridoma (IL-2 release) [3]: could both present
presentation to 3C3 hybridoma (IL-2 release) [4]: could both present
koff ([5]; read-out: k off (fast)): 0.1 s⁻¹
koff ([5]; read-out: k off (slow)): 0.004 s⁻¹
solubility [6]: much less soluble than the gangliosides
effect on response to plate-bound CD1d [7]: can be enhanced
koff ([8]; read-out: k off (fast)): 0.08 s⁻¹
koff ([8]; read-out: k off (slow)): 0.004 s⁻¹
effect on ovalbumin peptide recognition [9]: did not affect
effect on response to plate-bound CD1d [10]: can be enhanced
recognition when presented by immobilized mCD1 [11]: could recognize

GD1a
inhibition of α-GalCer presentation [12]: could inhibit
inhibition of hCD1d binding to biotin–α-GalCer or biotin–β-GalCer chip [13]: could inhibit
inhibition of mCD1 binding to biotin–α-GalCer or biotin–β-GalCer chip [14]: could inhibit
inhibition of α-GalCer presentation [1]: could inhibit

YEHDFHHIREWGNHWKNCLAVM [P99]
inhibition of mCD1 binding to immobilized biotin-P99 [15]: inhibited by increasing concentrations
prevention of α-GalCer recognition by NK T cells [16]: neither P99 nor an ovalbumin peptide could prevent
inhibition of mCD1 binding to biotin–α-GalCer or biotin–β-GalCer chip [14]: does not affect

Biotin-YEHDFHHIREWGNHWKNCLAVM [NH2 terminus biotinylated P99 peptide]
koff [17]: 0.005 to 0.008 s⁻¹
